Measurements gathered from unrelated publications.
Lines come from different studies, so protocols differ.
Cell line: MM1.S
Observed: cell growth or viability

SMILES | assay | setting | quantity | value
CC(C)C[C@H](NC(=O)[C@H](Cc1ccccc1)NC(=O)c1cnccn1)B(O)O | ATP luminescence |  | EC50 | 1.5 nM
CCOC(=O)C1=C(C)NC(=S)NC1c1cccc(O)c1 (centres unmarked) | ATP luminescence | 72 h | IC50 | 144000 nM
CCS(=O)(=O)Nc1ccc(Oc2ccc(Cl)cc2)c(-c2cn(C)c(=O)c3ccccc23)c1 | resazurin | 72 h | IC50 | 3.5 nM
N[C@@H]1CCCN(c2c(/C=C3\SC(=O)NC3=O)cccc2-c2ccccc2)C1 | thymidine uptake | 72 h | GI50 | 711 nM
CON(C)C(=O)N1N=C(c2cc(F)ccc2F)S[C@@]1(CCCN)c1ccccc1 | ATP luminescence | 72 h | IC50 | 4.9 nM
C=CC(=O)N1CCC[C@@H](n2nc(-c3ccc(Oc4ccccc4)cc3)c3c(N)ncnc32)C1 |  | 48 h | GI50 | 7560 nM
O=C(C[C@@H](C(F)F)n1ccc(F)n1)N1CCC(O)(Cn2cnc3c(cnn3-c3ccc(F)cc3)c2=O)CC1 | ATP luminescence | 5 days | IC50 | 33 nM
CC(C)C[C@H](NC(=O)[C@H](Cc1ccccc1)NC(=O)c1cnccn1)B(O)O | ATP luminescence | 48 h | IC50 | 15 nM
